ChEMBL document CHEMBL4706490, “New activators of eIF2α Kinase Heme-Regulated Inhibitor (HRI) with improved biophysical properties” (Eur J Med Chem, 2020)
The source made the active and inactive calls. The calls are words filed in the database; no cut-off is given here.

Assays:
[1] = Antiproliferative activity against human CRL-2813 cells assessed as inhibition of cell growth measured after 5 days by SRB assay; type: functional, cell-based
How it was run: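 CRL-2813 cells in 96-well plates were kept for 5 days with 0.5 to 20 µM compound, then fixed in cold 10% trichloroacetic acid and stained with sulforhodamine B; bound dye absorbance was read. Percent growth was calculated as 100×[(T−T0)/(C−T0)] using day 5 treated, control and time-zero readings. IC50 is the concentration giving 50% growth inhibition.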

[2] = biological target: Eukaryotic translation initiation factor 2 subunit 1 (Homo sapiens) (UniProt P05198); experiment: Activation of eIF2alpha (unknown origin) assessed as fold stimulation ATF-4 surrogate eIF2alpha phosphorylation at 5 uM cell based Dual luciferase reporter assay; settings: filed as activator
How it was run: (§1)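 Cells stably expressing firefly and renilla luciferase reporters were treated in 96-well plates at 10, 5, 2.5 and 1.25 µM and read with a dual glow luciferase kit. The firefly/renilla (F/R) ratio of each well was normalized to vehicle (DMSO) wells on the same plate, set at 1. Dose-response curves used triplicate points fitted to a logistic sigmoidal model.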

[3] = test system: MCF7; experiment: Antiproliferative activity against human MCF7 cells transfected with HRI siRNA at 0.27 to 10 uM after 3 days by SRB assay; settings: dose 0.27-10 µM, time 3.0 day
[4] = test system: CRL-2813; experiment: Effect on p27Kip1 expression in human CRL-2813 cells at 5 uM measured after 8 hrs Western blot analysis; type: functional, cell-based
How it was run: (§2)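 CRL-2813 melanoma cells were grown in serum-containing, antibiotic-free medium to 70% confluence and treated with 5 µM compound for 8 hours. Lysates were made in M-PER on ice, protein was normalized by BCA, and samples were separated by SDS-PAGE. Blots were probed for CHOP, p27Kip1, cyclin D1 and β-actin.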

[5] = biological target: Eukaryotic translation initiation factor 2 subunit 1 (Homo sapiens) (UniProt P05198); experiment: Activation of eIF2alpha in human CRL-2813 cells assessed as decrease in cyclin D1 expression at 5 uM measured after 8 hrs Western blot analysis; type: cell-based; how it was run: as §2
[6] = biological target: Eukaryotic translation initiation factor 2 subunit 1 (Homo sapiens) (UniProt P05198); experiment: Activation of eIF2alpha in human CRL-2813 cells assessed as eIF2alpha phosphorylation at 5 uM measured after 2 hrs Western blot analysis; type: cell-based
How it was run: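 Adherent human melanoma CRL-2813 cells were grown in serum-containing, antibiotic-free medium to 70% confluence and exposed to 5 µM compound or vehicle for 2 hours. Cells were lysed in M-PER on ice, and protein was quantified by BCA and boiled in Laemmli buffer. Lysates were run on SDS-PAGE and immunoblotted for phospho-Ser51 eIF2α, total eIF2α and β-actin.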

[7] = biological target: Eukaryotic translation initiation factor 2 subunit 1 (Homo sapiens) (UniProt P05198); experiment: Activation of eIF2alpha (unknown origin) assessed as fold stimulation ATF-4 surrogate eIF2alpha phosphorylation at 1.25 uM cell based Dual luciferase reporter assay; settings: filed as activator; how it was run: as §1
[8] = biological target: Eukaryotic translation initiation factor 2 subunit 1 (Homo sapiens) (UniProt P05198); experiment: Activation of eIF2alpha in human CRL-2813 cells assessed as increase in CHOP expression at 5 uM measured after 8 hrs Western blot analysis; type: cell-based; how it was run: as §2

Sequence of Eukaryotic translation initiation factor 2 subunit 1 (Homo sapiens) (P05198 whole entry): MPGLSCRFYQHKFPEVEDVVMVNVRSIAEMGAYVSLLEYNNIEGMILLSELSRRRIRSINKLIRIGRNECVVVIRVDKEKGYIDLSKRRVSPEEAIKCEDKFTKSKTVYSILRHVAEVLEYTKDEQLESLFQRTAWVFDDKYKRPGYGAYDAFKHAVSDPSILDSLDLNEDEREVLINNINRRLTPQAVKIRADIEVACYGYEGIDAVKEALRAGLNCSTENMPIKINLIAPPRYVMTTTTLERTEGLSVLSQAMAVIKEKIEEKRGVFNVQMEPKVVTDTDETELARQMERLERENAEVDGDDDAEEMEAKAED

| fold change (FC) [2] | fold change (FC) [7] | SMILES | IC50 ([1]; Homo sapiens, CRL2813, 120 h) [nM] | further results |
| --- | --- | --- | --- | --- |
| 9.3 | 4.6 | N#Cc1cc(F)cc(NC(=O)NC2CCC(Oc3ccc(C(F)(F)F)cc3)CC2)c1 (configuration not stated) | 630 | Activity [3]: inactive; Activity [4]: inactive; Activity ([5]; filed as activator): Active; Activity ([6]; filed as activator): Active; Activity ([8]; filed as activator): Active |
| 5.6 | 2.9 | O=C(Nc1ccc(F)c(F)c1)NC1CCC(Oc2ccc(C(F)(F)F)cc2)CC1 (trans isomer) | 1300 | – |
| 4.5 | 2.2 | O=C(Nc1ccc(F)c(F)c1)NC1CC(Oc2ccc(C(F)(F)F)cc2)C1 (trans isomer) | 5500 | – |
| 1.6 | 0.8 | N#Cc1cccc(NC(=O)N[C@H]2CC[C@H](Oc3ccc(C(F)(F)F)cc3)C2)c1 | 6500 | – |
| 6.1 | 3.7 | N#Cc1cc(NC(=O)NC2CCC(Oc3ccc(C(F)(F)F)cc3)CC2)ccc1F (configuration not stated) | 1400 | – |
| 3.5 | 1.6 | N#Cc1cccc(NC(=O)NC2CC(Oc3ccc(C(F)(F)F)cc3)C2)c1 (stereo in doubt; trans) [listing 2 of 2 here] | – | – |
| 13.8 | 5.7 | N#Cc1cc(NC(=O)NC2CCC(Oc3ccc(C(F)(F)F)cc3)CC2)cc(C(F)(F)F)c1 (configuration not stated) | 350 | Activity [3]: inactive; Activity [4]: inactive; Activity ([5]; filed as activator): Active; Activity ([6]; filed as activator): Active; Activity ([8]; filed as activator): Active |
| 3.5 | 0.9 | O=C(Nc1ccc(F)c(F)c1)N[C@H]1CC[C@H](Oc2ccc(C(F)(F)F)cc2)C1 | 5200 | – |
| 8 | 2.4 | N#Cc1cc(F)cc(NC(=O)N[C@H]2CC[C@H](Oc3ccc(C(F)(F)F)cc3)C2)c1 | 1900 | – |
| 10.4 | 5.5 | N#Cc1ccc(NC(=O)NC2CCC(Oc3ccc(C(F)(F)F)cc3)CC2)cc1F (trans isomer) | 460 | Activity [3]: inactive; Activity [4]: inactive; Activity ([5]; filed as activator): Active; Activity ([6]; filed as activator): Active; Activity ([8]; filed as activator): Active |
| 9.2 | 3.6 | O=C(Nc1cccc(C(F)(F)F)c1)NC1CCC(Oc2ccc(C(F)(F)F)cc2)CC1 (configuration not stated) | 900 | – |
| 1.5 | 1.8 | Cc1ccc(F)cc1NC(=O)NC1CCC(Oc2ccc(C(F)(F)F)cc2)CC1 (configuration not stated) | 5300 | Activity [4]: inactive; Activity ([5]; filed as activator): Active; Activity ([6]; filed as activator): Active; Activity ([8]; filed as activator): Active |
| 6.1 | 1.9 | N#Cc1cccc(NC(=O)NC2CCC(Oc3ccc(C(F)(F)F)cc3)CC2)c1 (configuration not stated) | 1600 | – |
| 1.5 | 1 | N#Cc1ccc(F)c(NC(=O)NC2CCC(Oc3ccc(C(F)(F)F)cc3)CC2)c1 (configuration not stated) | > 10000 | Activity [4]: inactive; Activity [5]: inactive; Activity [6]: inactive; Activity [8]: inactive |
| 9.9 | 4.7 | O=C(Nc1cccc(F)c1F)NC1CCC(Oc2ccc(C(F)(F)F)cc2)CC1 (configuration not stated) | 1600 | Activity [4]: inactive; Activity ([5]; filed as activator): Active; Activity ([6]; filed as activator): Active; Activity ([8]; filed as activator): Active |
| 6.2 | 2.4 | N#Cc1ccc(NC(=O)NC2CCC(Oc3ccc(C(F)(F)F)cc3)CC2)c(F)c1 (configuration not stated) | 1400 | – |

Second part, the compound before the results:

| SMILES | fold change (FC) [2] | fold change (FC) [7] | IC50 ([1]; Homo sapiens, CRL2813, 120 h) [nM] | further results |
| --- | --- | --- | --- | --- |
| N#Cc1cccc(NC(=O)NC2CC(Oc3ccc(C(F)(F)F)cc3)C2)c1 (stereo in doubt; trans) [listing 1 of 2 here] | – | – | – | IC50 ([1]; crl-2813): 4900 nM |
| O=C(Nc1cccc(C(F)(F)F)c1)NC1CC(Oc2ccc(C(F)(F)F)cc2)C1 (cis isomer) [listing 1 of 2 here] | – | – | – | IC50 ([1]; crl-2813): 2600 nM |
| N#Cc1cc(NC(=O)NC2CC(Oc3ccc(C(F)(F)F)cc3)C2)cc(C(F)(F)F)c1 (trans isomer) [listing 1 of 2 here] | 10 | 4.4 | – | Activity [3]: inactive; Activity [4]: inactive; Activity ([5]; filed as activator): Active; Activity ([6]; filed as activator): Active; Activity ([8]; filed as activator): Active |
| O=C(Nc1cccc(C(F)(F)F)c1)NC1CC(Oc2ccc(C(F)(F)F)cc2)C1 (trans isomer) [listing 1 of 2 here] | – | – | 3400 | – |
| N#Cc1cccc(NC(=O)NC2CC(Oc3ccc(C(F)(F)F)cc3)C2)c1 (stereo in doubt; cis) [listing 1 of 2 here] | – | – | – | IC50 ([1]; crl-2813): > 10000 nM |
| N#Cc1cc(NC(=O)N[C@H]2CC[C@H](Oc3ccc(C(F)(F)F)cc3)C2)cc(C(F)(F)F)c1 | 8.3 | 3.1 | 1200 | – |
| N#Cc1cccc(NC(=O)NC2CC(Oc3ccc(C(F)(F)F)cc3)C2)c1 (stereo in doubt; cis) [listing 2 of 2 here] | 0.9 | 1.1 | – | – |
| N#Cc1cc(F)cc(NC(=O)NC2CC(Oc3ccc(C(F)(F)F)cc3)C2)c1 (trans isomer) | 5.3 | 2 | 2800 | – |
| O=C(Nc1cccc(F)c1F)NC1CC(Oc2ccc(C(F)(F)F)cc2)C1 (trans isomer) | 6.2 | 0.8 | 2300 | – |
| N#Cc1cc(NC(=O)NC2CC(Oc3ccc(C(F)(F)F)cc3)C2)cc(C(F)(F)F)c1 (trans isomer) [listing 2 of 2 here] | – | – | 900 | – |
| O=C(Nc1cccc(C(F)(F)F)c1)NC1CC(Oc2ccc(C(F)(F)F)cc2)C1 (cis isomer) [listing 2 of 2 here] | 6.2 | 1.2 | – | – |
| N#Cc1cc(NC(=O)NC2CC(Oc3ccc(C(F)(F)F)cc3)C2)cc(C(F)(F)F)c1 (cis isomer) | 8.4 | 4.3 | – | – |
| O=C(Nc1cccc(C(F)(F)F)c1)N[C@H]1CC[C@H](Oc2ccc(C(F)(F)F)cc2)C1 | 7 | 1.2 | 2500 | – |
| Cc1ccc(F)cc1NC(=O)NC1CC(Oc2ccc(C(F)(F)F)cc2)C1 (configuration not stated) | 1.4 | 0.7 | > 10000 | – |
| O=C(Nc1cccc(C(F)(F)F)c1)NC1CC(Oc2ccc(C(F)(F)F)cc2)C1 (trans isomer) [listing 2 of 2 here] | 6.5 | 2.4 | – | – |
| Cc1ccc(F)cc1NC(=O)N[C@H]1CC[C@H](Oc2ccc(C(F)(F)F)cc2)C1 | 1.3 | 1.4 | 8000 | – |
